Data published in ChEMBL document CHEMBL3400092 (2015).
The source made the active and inactive calls. The rule behind the calls is not given here.

Assays:
CL1-5 = experiment: Reduction in total wild type EGFR levels in gefinitib-insensitive and 24 hrs serum starved human CL1-5 cells at 10 uM pre-incubated for 1 hr before EGF stimulation for 30 mins by Western blot method; format: functional
Method in brief: (§1)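 Cells in RPMI-1640 with 10% FBS were plated at 1×10^6 per 10-cm dish, cultured overnight, then kept serum-free for 24 h. They were pre-treated with 10 μM compound for 1 h, serum-free, then stimulated with EGF 20 ng/mL (20 min in methods, 30 min in legend). Whole-cell lysates, 40 μg/lane, were run on 10% SDS-PAGE, blotted to PVDF, probed for pan-EGFR and pEGFR (Tyr1068), and detected by ECL.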

NCI-H1975 = experiment: Reduction in total EGFR L858R and T790M mutant levels in gefinitib-resistant and 24 hrs serum starved human NCI-H1975 cells at 10 uM pre-incubated for 1 hr before EGF stimulation for 30 mins by Western blot method; format: functional, cell-based; method in brief: as §1
[1] = target: Epidermal growth factor receptor (Homo sapiens) (UniProt P00533); details: CL1-5, at 10 µM
Epidermal growth factor receptor (Homo sapiens), sequence (P00533 whole entry): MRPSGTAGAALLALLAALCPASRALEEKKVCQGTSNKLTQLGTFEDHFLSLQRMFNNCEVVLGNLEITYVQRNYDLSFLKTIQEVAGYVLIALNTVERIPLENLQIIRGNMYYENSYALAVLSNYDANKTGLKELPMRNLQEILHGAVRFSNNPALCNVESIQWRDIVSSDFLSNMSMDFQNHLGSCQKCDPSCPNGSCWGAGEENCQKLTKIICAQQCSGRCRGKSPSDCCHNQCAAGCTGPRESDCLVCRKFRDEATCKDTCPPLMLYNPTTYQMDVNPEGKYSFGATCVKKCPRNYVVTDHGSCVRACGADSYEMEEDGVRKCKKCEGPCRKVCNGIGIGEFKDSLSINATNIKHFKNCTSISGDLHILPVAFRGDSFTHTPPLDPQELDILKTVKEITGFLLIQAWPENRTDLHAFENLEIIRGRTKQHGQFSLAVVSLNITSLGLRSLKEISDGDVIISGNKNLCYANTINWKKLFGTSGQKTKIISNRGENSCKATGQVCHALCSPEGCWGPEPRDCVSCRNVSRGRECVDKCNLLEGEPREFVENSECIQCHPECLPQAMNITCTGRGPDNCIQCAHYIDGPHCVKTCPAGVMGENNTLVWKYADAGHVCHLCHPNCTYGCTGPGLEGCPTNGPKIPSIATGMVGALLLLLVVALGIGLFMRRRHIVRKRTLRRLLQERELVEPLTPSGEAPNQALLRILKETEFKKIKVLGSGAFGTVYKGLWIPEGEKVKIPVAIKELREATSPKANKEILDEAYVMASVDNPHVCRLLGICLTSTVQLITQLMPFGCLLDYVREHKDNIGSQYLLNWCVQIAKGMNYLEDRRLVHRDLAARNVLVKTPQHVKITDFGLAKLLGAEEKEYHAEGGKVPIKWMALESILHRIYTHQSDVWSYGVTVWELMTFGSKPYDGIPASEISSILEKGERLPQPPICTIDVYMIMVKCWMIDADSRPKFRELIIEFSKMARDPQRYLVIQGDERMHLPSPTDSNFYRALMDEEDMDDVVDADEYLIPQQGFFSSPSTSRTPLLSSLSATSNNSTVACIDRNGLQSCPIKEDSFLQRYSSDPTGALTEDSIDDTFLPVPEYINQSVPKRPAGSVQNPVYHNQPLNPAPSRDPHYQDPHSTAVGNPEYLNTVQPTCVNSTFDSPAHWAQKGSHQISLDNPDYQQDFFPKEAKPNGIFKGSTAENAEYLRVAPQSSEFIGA

[2] = system: Epidermal growth factor receptor (Homo sapiens), P00533 [L858R,T790M]; details: NCI-H1975, at 10 µM
Epidermal growth factor receptor (Homo sapiens), P00533 [L858R,T790M], sequence (P00533 whole entry T790M/L858R, looked up): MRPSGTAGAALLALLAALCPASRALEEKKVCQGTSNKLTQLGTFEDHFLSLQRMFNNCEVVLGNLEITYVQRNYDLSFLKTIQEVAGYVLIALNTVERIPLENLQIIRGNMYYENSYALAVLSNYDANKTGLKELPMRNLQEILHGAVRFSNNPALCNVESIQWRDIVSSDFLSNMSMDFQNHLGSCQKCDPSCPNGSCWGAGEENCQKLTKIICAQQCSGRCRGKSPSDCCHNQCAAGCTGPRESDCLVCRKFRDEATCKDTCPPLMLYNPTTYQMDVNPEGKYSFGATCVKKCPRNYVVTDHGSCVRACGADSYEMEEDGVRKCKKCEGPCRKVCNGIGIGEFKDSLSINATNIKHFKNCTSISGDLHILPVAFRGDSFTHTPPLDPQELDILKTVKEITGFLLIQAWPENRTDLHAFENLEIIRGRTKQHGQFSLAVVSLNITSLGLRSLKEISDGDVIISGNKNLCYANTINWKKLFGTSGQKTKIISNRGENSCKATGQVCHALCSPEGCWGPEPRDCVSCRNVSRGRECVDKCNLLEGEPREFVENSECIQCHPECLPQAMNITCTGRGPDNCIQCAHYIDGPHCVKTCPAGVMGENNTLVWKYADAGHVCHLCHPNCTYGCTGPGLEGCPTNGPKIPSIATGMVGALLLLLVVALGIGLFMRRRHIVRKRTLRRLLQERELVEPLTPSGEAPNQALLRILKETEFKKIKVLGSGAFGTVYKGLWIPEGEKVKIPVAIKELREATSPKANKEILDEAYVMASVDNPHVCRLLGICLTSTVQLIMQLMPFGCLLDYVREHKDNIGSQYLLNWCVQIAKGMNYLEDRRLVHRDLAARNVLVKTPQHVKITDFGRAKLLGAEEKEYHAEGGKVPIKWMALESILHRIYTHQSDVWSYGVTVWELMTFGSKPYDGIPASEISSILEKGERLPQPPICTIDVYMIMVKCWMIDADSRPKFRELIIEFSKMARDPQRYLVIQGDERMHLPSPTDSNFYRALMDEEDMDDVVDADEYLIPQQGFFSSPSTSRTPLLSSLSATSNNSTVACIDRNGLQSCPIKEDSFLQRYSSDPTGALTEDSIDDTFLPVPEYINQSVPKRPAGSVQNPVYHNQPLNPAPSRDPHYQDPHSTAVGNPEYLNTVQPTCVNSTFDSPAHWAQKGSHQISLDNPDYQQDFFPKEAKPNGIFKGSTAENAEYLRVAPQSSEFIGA

IEC-18 = experiment: (§2) Cytoprotective activity against 40 uM gefitinib-induced cytotoxicity in rat IEC-18 cells assessed as restoration of cell viability at 5 uM incubated for 24 hrs by MTT assay; format: functional
Method in brief: (§3)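 IEC-18 rat intestinal epithelial cells, kept in DMEM with 10% FBS, were seeded at 5×10^3 cells/well and co-treated with compound and gefitinib for 24 h. Stocks were in DMSO, with final DMSO below 0.1%. MTT (0.5 mg/mL) was added for 1.5 h, then DMSO, and absorbance was read at 570 nm. Viability was expressed as proliferative index (%) relative to untreated cells (100%). Triplicate; Student t-test.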

[3] = as §2; format: functional; method in brief: as §3

SMILES | inhibition [1] | inhibition [2] | inhibition (CL1-5) | inhibition (NCI-H1975) | Activity (IEC-18) | Activity [3]
COc1cc(/C=C/C(=O)/C=C(O)/C=C/c2ccc(OCC(=O)Nc3ccccc3)c(OC)c2)ccc1OCC(=O)Nc1ccccc1 | inactive | inactive | inactive | inactive | – | –
COC(=O)COc1ccc(/C=C/C(=O)/C=C(O)/C=C/c2ccc(OCC(=O)OC)c(OC)c2)cc1OC | inactive | inactive | inactive | inactive | – | –
COc1ccc(/C=C/C(=O)/C(C)=C(O)/C=C/c2ccc(OC)c(OC)c2)cc1OC | Active | Active | Active | Active | – | –
COc1cc(F)c(/C=C/C(=O)/C=C(O)/C=C/c2cc(OC)c(OC)cc2F)cc1OC | Active | Active | Active | Active | – | –
COc1cc(OC)c(OC)cc1/C=C/C(O)=C/C(=O)/C=C/c1ccc(OC)c(OC)c1 | Active | Active | Active | Active | – | –
COc1ccc(/C=C/C(=O)/C=C(O)/C=C/c2ccc(OC)c(OC)c2)cc1OC | Active | Active | Active | Active | Active | –
COc1ccc(/C=C/C(=O)/C=C(O)/C=C/c2ccc(OC)c(OC)c2)cc1O | Active | Active | Active | Active | Active | –
CCOC(=O)CCCOc1ccc(/C=C/C(=O)/C=C(O)/C=C/c2ccc(OCCCC(=O)OCC)c(OC)c2)cc1OC | inactive | inactive | inactive | inactive | – | –
COc1cc(/C=C/C(=O)/C=C(O)/C=C/c2ccc(OCC(=O)O)c(OC)c2)ccc1OCC(=O)O | inactive | inactive | inactive | inactive | – | –
COc1cc(OC)c(OC)cc1/C=C/C(=O)/C=C(O)/C=C/c1cc(OC)c(OC)cc1OC | Active | Active | Active | Active | – | –
COc1ccc(/C=C/C(=O)/C=C(O)/C=C/c2ccc(OC)c(OC)c2OC)cc1OC | Active | Active | Active | Active | – | –
COc1cc(/C=C/C(=O)/C=C(O)/C=C/c2cc(O)c(OC)c(OC)c2)cc(O)c1OC | inactive | inactive | inactive | inactive | – | –
COc1cc(/C=C/C(=O)/C=C(O)/C=C/c2ccc(OCCCC(=O)O)c(OC)c2)ccc1OCCCC(=O)O | inactive | inactive | inactive | inactive | – | –
COc1ccc(/C=C/C(=O)/C=C(O)/C=C/c2ccc(OC)c(OC)c2OC)c(OC)c1OC | Active | Active | Active | Active | – | –
COc1ccc(CCC(=O)CC(O)CCc2ccc(OC)c(OC)c2)cc1OC (stereo not given) | inactive | inactive | inactive | inactive | – | –
CCOC(=O)CC/C(C(=O)/C=C/c1cc(OC)c(O)c(OC)c1)=C(O)\C=C\c1cc(OC)c(O)c(OC)c1 | inactive | inactive | inactive | inactive | – | –
CCOC(=O)/C=C/C(C(=O)/C=C/c1ccc(OC)c(OC)c1)=C(O)\C=C\c1ccc(OC)c(OC)c1 | inactive | inactive | inactive | inactive | – | –
CCOC(=O)CCCOc1ccc(/C=C/C(=O)/C(CCC(=O)OCC)=C(O)/C=C/c2ccc(OCCCC(=O)OCC)c(OC)c2)cc1OC | inactive | inactive | inactive | inactive | – | –
CCOC(=O)CC/C(C(=O)/C=C/c1ccc(OCC(=O)OC)c(OC)c1)=C(O)\C=C\c1ccc(OCC(=O)OC)c(OC)c1 | inactive | inactive | inactive | inactive | – | –
COc1cc(/C=C/C(=O)CC(=O)/C=C/c2ccc(O)c(OC)c2)ccc1O | – | – | Active | Active | Active | –
CCOC(=O)CC/C(C(=O)/C=C/c1cc(O)c(OC)c(OC)c1)=C(O)\C=C\c1cc(O)c(OC)c(OC)c1 | Active | Active | inactive | – | – | –
COc1cc(/C=C/C(O)=C/C(=O)/C=C/c2ccc(O)cc2)ccc1O | inactive | inactive | inactive | inactive | – | –
O=C(/C=C(O)/C=C/c1ccc(O)c(O)c1)/C=C/c1ccc(O)c(O)c1 | Active | Active | Active | inactive | – | <=80%

Further lines, with some results ahead:

inhibition [1] | inhibition [2] | SMILES | inhibition (CL1-5) | inhibition (NCI-H1975) | Activity (IEC-18) | Activity [3]
inactive | inactive | O=C(O)CC/C(C(=O)/C=C/c1ccc(O)c(O)c1)=C(O)\C=C\c1ccc(O)c(O)c1 | inactive | inactive | – | –
inactive | inactive | CCOC(=O)/C=C/C(C(=O)/C=C/c1ccc(O)c(O)c1)=C(O)\C=C\c1ccc(O)c(OC)c1 | inactive | inactive | – | –
inactive | inactive | COc1cc(/C=C/C(=O)/C(CCC(=O)O)=C(O)/C=C/c2ccc(OCCCC(=O)O)c(OC)c2)ccc1OCCCC(=O)O | inactive | inactive | – | –
Active | Active | CCOC(=O)CC/C(C(=O)/C=C/c1ccc(O)c(OC)c1)=C(O)\C=C\c1ccc(O)c(O)c1 | Active | Active | – | –
inactive | inactive | COc1cc(/C=C/C(=O)/C(CCC(=O)O)=C(O)/C=C/c2ccc(O)c(O)c2)ccc1O | inactive | inactive | – | –
inactive | inactive | COc1cc(/C=C/C(=O)/C(CCC(=O)O)=C(O)/C=C/c2ccc(O)c(OC)c2)ccc1O | inactive | inactive | – | –
inactive | inactive | CCOC(=O)CC/C(C(=O)/C=C/c1ccc(OC)c(OC)c1)=C(O)\C=C\c1ccc(OC)c(OC)c1 | inactive | inactive | – | –
Active | Active | COc1cc(/C=C/C(=O)/C(C(C)=O)=C(O)/C=C/c2ccc(O)c(OC)c2)ccc1O | Active | Active | – | –
inactive | Active | COc1cc(/C=C/C(O)=C/C(=O)/C=C/c2ccc(O)c(O)c2)ccc1O | inactive | Active | – | –
Active | Active | COc1cc(/C=C/C(O)=C/C(=O)/C=C/c2ccc(OC)c(OC)c2)ccc1O | Active | Active | Active | –
Active | inactive | CCOC(=O)CC/C(C(=O)/C=C/c1ccc(O)c(OC)c1)=C(O)\C=C\c1ccc(O)c(OC)c1 | Active | inactive | – | –
Active | inactive | CCOC(=O)CC/C(C(=O)/C=C/c1ccc(O)c(O)c1)=C(O)\C=C\c1ccc(O)c(O)c1 | Active | inactive | – | –
inactive | inactive | CCOC(=O)/C=C/C(C(=O)/C=C/c1ccc(O)c(OC)c1)=C(O)\C=C\c1ccc(O)c(OC)c1 | inactive | inactive | – | –
Active | Active | CCOC(=O)CC/C(C(=O)/C=C/c1ccc(OC)c(OC)c1)=C(O)\C=C\c1ccc(O)c(OC)c1 | Active | Active | – | –
